Assay results taken from ChEMBL document CHEMBL1122504, “Heterocyclic Quinones. 4. A new highly cytotoxic drug: 6,7-bis(1-aziridinyl)-5,8-quinazolinedione” (1983).

Experiments:
B16 [1] = test: MST of treated animal over control when administered at a dose of 10 mg/kg intraperitoneally on Q01Dx01 treatment schedule in B16 melanocarcinoma cell lines; type: functional, Mus musculus; settings: route intraperitoneal
Method in brief: (§1)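 B16 melanocarcinoma: C57Bl/6 mice implanted sc with cell suspension on day 0; single ip dose in 0.15 M NaCl saline given on day 1. Median survival time was recorded in days, with toxicity taken as survivors on day 5. T/C% = treated MST/control MST × 100; >125% is considered significant.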

B16 [2] = test: Median survival time of […] melanocarcinoma cell line after a dose of 10 mg/kg administered intraperitoneally on Q01Dx01 treatment schedule; type: functional, Mus musculus; settings: route intraperitoneal; method in brief: as §1
B16 [3] = test: Median survival time of […] melanocarcinoma cell line after a dose of 5 mg/kg administered intraperitoneally on Q01Dx01 treatment schedule; type: functional, Mus musculus; settings: route intraperitoneal; method in brief: as §1
L1210 [4] = test: Median survival time of L1210 cell line after a dose of 2.5 mg/kg administered intraperitoneally on Q01Dx09 treatment schedule; type: functional, Mus musculus; settings: route intraperitoneal
Method in brief: (§2)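 L1210 leukaemia: DBA/2 mice inoculated ip with 10^5 cells on day 0, with ip drug in 0.15 M NaCl saline on the stated schedule. The read-out was median survival time in days, with toxicity taken as survivors on day 5. T/C% = treated MST/control MST × 100; >125% is considered significant.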

L1210 [5] = test: Median survival time of L1210 cell line after a dose of 5 mg/kg administered intraperitoneally on Q01Dx05 treatment schedule; type: functional, Mus musculus; settings: route intraperitoneal; method in brief: as §2
L1210 [6] = test: MST of treated animal over control when administered at a dose of 10 mg/kg intraperitoneally on Q01Dx01 treatment schedule in L1210 cell lines; type: functional, Mus musculus; settings: route intraperitoneal; method in brief: as §2
L1210 [7] = test: MST of treated animal over control when administered at a dose of 20 mg/kg intraperitoneally on Q01Dx01 treatment schedule in L1210 cell lines; type: functional, Mus musculus; settings: route intraperitoneal; method in brief: as §2
L1210 [8] = test: Median survival time of L1210 cell line after a dose of 10 mg/kg administered intraperitoneally on Q01Dx01 treatment schedule; type: functional, Mus musculus; settings: route intraperitoneal; method in brief: as §2
L1210 [9] = test: Median survival time of L1210 cell line after a dose of 10 mg/kg administered intraperitoneally on Q01Dx02 treatment schedule; type: functional, Mus musculus; settings: route intraperitoneal; method in brief: as §2
L1210 [10] = test: Number of survivors of L1210 cell line on day 5/ number of treated mice at a dose of 1 i.p. injection of 10 mg/kg on Q01Dx01 treatment schedule; 10/10; type: functional, Mus musculus; settings: route intraperitoneal
L1210 [11] = test: Number of survivors of L1210 cell line on day 5/ number of treated mice at a dose of 2ip injection of 10 mg/kg on Q01Dx02 treatment schedule; 10/10; type: functional, Mus musculus
P388 [12] = test: Number of survivors of P388 lymphocytic leukemia cell line on day 5/ number of treated mice at a dose of 1 i.v. injection of 5 mg/kg on Q01Dx01 treatment schedule; 10/10; type: functional, Mus musculus; settings: route intravenous
P388 [13] = test: Number of survivors of P388 lymphocytic leukemia cell line on day 5/ number of treated mice at a dose of 3 ip injection of 10 mg/kg on Q04Dx03 treatment schedule; 10/10; type: functional, Mus musculus; settings: route intraperitoneal
P388 [14] = test: Number of survivors of P388 lymphocytic leukemia cell line on day 5/ number of treated mice at a dose of 5 ip injection of 5 mg/kg on Q01Dx05 treatment schedule; 10/10; type: functional, Mus musculus; settings: route intraperitoneal
P388 [15] = test: MST of treated animal over control when administered at a dose of 15 mg/kg perorally on Q01Dx07 treatment schedule; type: functional, Mus musculus; settings: route oral
Method in brief: (§3)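 P388 leukaemia: DBA/2 mice inoculated with 10^6 cells on day 0; treatment began day 1 at the stated route and schedule. Drug was dissolved in 0.15 M NaCl saline. The read-out was median survival time (MST, days), with toxicity taken as survivors on day 5. T/C% = treated MST/control MST × 100; ≥125% is considered significant.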

P388 [16] = test: MST of treated animal over control when administered at a dose of 2.5 mg/kg intravenously on Q01Dx01 treatment schedule; type: functional, Mus musculus; settings: route intravenous; method in brief: as §3
P388 [17] = test: MST of treated animal over control when administered at a dose of 5 mg/kg intraperitoneally on Q01Dx05 treatment schedule; type: functional, Mus musculus; settings: route intraperitoneal; method in brief: as §3
P388 [18] = test: MST of treated animal over control when administered at a dose of 5 mg/kg intravenously on Q01Dx01 treatment schedule; type: functional, Mus musculus; settings: route intravenous; method in brief: as §3
P388 [19] = test: Number of survivors of P388 lymphocytic leukemia cell line on day 5/ number of treated mice at a dose of 1 i.p. injection of 10 mg/kg on Q01Dx01 treatment schedule; 10/10; type: functional, Mus musculus; settings: route intraperitoneal
P388 [20] = test: Median survival time of P388 lymphocytic leukemia cell line after a dose of 10 mg/kg administered intraperitoneally on Q01Dx01 treatment schedule; type: functional, Mus musculus; settings: route intraperitoneal; method in brief: as §3
P388 [21] = test: Median survival time of P388 lymphocytic leukemia cell line after a dose of 5 mg/kg administered intraperitoneally on Q01Dx05 treatment schedule; type: functional, Mus musculus; settings: route intraperitoneal; method in brief: as §3
P388 [22] = test: Median survival time of P388 lymphocytic leukemia cell line after a dose of 10 mg/kg administered perorally on Q01Dx07 treatment schedule; type: functional, Mus musculus; settings: route oral; method in brief: as §3
P388 [23] = test: Median survival time of P388 lymphocytic leukemia cell line after a dose of 5 mg/kg administered intravenously on Q01Dx01 treatment schedule; type: functional, Mus musculus; settings: route intravenous; method in brief: as §3
Sarcoma-180 [24] = test: Median survival time of sarcoma 180 cell line after a dose of 10 mg/kg administered intraperitoneally on Q01Dx01 treatment schedule; type: functional, Mus musculus; settings: route intraperitoneal
Method in brief: (§4)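 Sarcoma 180 was inoculated ip in Swiss mice (10^6 cells, day 0), and drug was given ip in 0.15 M NaCl saline. Median survival time was recorded in days; antitumor activity was expressed as treated MST over control MST ×100, significant above 125%.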

Sarcoma-180 [25] = test: Median survival time of sarcoma 180 cell line after a dose of 20 mg/kg administered intraperitoneally on Q01Dx01 treatment schedule; type: functional, Mus musculus; settings: route intraperitoneal; method in brief: as §4
Sarcoma-180 [26] = test: Number of survivors of sarcoma 180 cell line on day 5/ number of treated mice at a dose of 1 ip injection of 20 mg/kg on Q01Dx01 treatment schedule; 10/10; type: functional, Mus musculus; settings: route intraperitoneal
Salmonella typhimurium [27] = test: Mutagenesis test was performed at 0.7 uM concentration in Salmonella Typhimurium TA 98; type: functional, Salmonella enterica subsp. enterica serovar Typhimurium
Method in brief: (§5)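 Salmonella typhimurium his auxotrophs TA98 and TA100 were tested by liquid suspension without metabolic activation. Overnight Oxoid nutrient broth cultures were subcultured, grown 2 h, then exposed to drug for 5 h. Cells were washed, resuspended to A650 2.50, and plated in top agar (0.6% agar, 0.6% NaCl). His+ revertants per plate were counted after 48 h at 37 °C; values are means of three assays.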

Salmonella typhimurium [28] = test: Mutagenesis test was performed at 10 uM concentration in Salmonella Typhimurium TA 98; type: functional, Salmonella enterica subsp. enterica serovar Typhimurium; method in brief: as §5
Salmonella typhimurium [29] = test: Mutagenesis test was performed at 20 uM concentration in Salmonella Typhimurium TA 100; type: functional, Salmonella enterica subsp. enterica serovar Typhimurium; method in brief: as §5
Salmonella typhimurium [30] = test: Mutagenesis test was performed at 40 uM concentration in Salmonella Typhimurium TA 98; type: functional, Salmonella enterica subsp. enterica serovar Typhimurium; method in brief: as §5
Sarcoma-180 [31] = test: MST of treated animal over control when administered at a dose of 20 mg/kg intraperitoneally on Q01Dx01 treatment schedule in sarcoma 180 cell lines; type: functional, Mus musculus; settings: route intraperitoneal
Method in brief: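 Sarcoma 180: Swiss mice inoculated ip with 10^6 cells on day 0, with single ip injection of drug in 0.15 M NaCl saline. Median survival time was recorded in days, with toxicity taken as survivors on day 5. T/C% = treated MST/control MST × 100; >125% is considered significant.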

SMILES: O=C1C(N2CC2)=C(N2CC2)C(=O)c2ncncc21
- T/C (B16 [1]): 91%
- MST (B16 [2]): 20.8 days
- MST (B16 [3]): 15.7 days
- MST (L1210 [4]): 9.1 days
- MST (L1210 [5]): 9.1 days
- T/C (L1210 [6]): 114%
- T/C (L1210 [7]): 115%
- MST (L1210 [8]): 9.4 days
- MST (L1210 [9]): 9 days
- Toxicity Survivors (L1210 [10]): 10
- Toxicity Survivors (L1210 [11]): 10
- Toxicity Survivors (P388 [12]): 10
- Toxicity Survivors (P388 [13]): 10
- Toxicity Survivors (P388 [14]): 10
- T/C (P388 [15]): 100%
- T/C (P388 [16]): 103%
- T/C (P388 [17]): 138%
- T/C (P388 [18]): 103%
- Toxicity Survivors (P388 [19]): 10
- MST (P388 [20]): 9.5 days
- MST (P388 [21]): 10.4 days
- MST (P388 [22]): 7.6 days
- MST (P388 [23]): 10.4 days
- MST (Sarcoma-180 [24]): 18.3 days
- MST (Sarcoma-180 [25]): 19 days
- Toxicity Survivors (Sarcoma-180 [26]): 10
- Revertants/plate (Salmonella typhimurium [27]): 101
- Revertants/plate (Salmonella typhimurium [28]): 89
- Revertants/plate (Salmonella typhimurium [29]): 108
- Revertants/plate (Salmonella typhimurium [30]): 334
- T/C (Sarcoma-180 [31]): 110%
